Source: PubChem
Hits are enriched below; roughly 0.3% of the tested compounds scored in any of these assays.
KSHV LANA nucl = inhibitors of KSHV LANA-nucleosome binding, primary screen, biochemical, fluorescence polarization, FITC-LANA1-23, chicken nucleosomes; z-score (concentration not given with the values); FITC-LANA1-23 / chicken nucleosome fluorescence polarization; hits give low values; AID 720717, 2013; hit rate 0.3% among 51,000;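 active = both repeat wells score below -2 in polarization z-score versus plate sample wells, excluding overly bright wells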
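Test system: purified chicken nucleosomes with FITC-labelled LANA N-terminal peptide (1-23); Input: 240 nM purified chicken nucleosomes (480 nM peptide binding sites), final; Medium: TEN-BT buffer, pH 7.5; Timing: 10–45 min, room temperature; Technique: fluorescence polarization, 480 nm excitation, 535 nm parallel and perpendicular emission; Replication: duplicates.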
BasE inh = BasE siderophore enzyme inhibitors, primary screen, biochemical, Acinetobacter baumannii ATCC 17978, fluorescence polarization | purified BasE, fluorescence polarization binding displacement | inhibition, % (concentration not given with the values) | hit rate 0.1% among 84,000; in the data active = inhibition above about 25%, passing the limit was not always enough;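 note: 0% = negative plate control signal and 100% = positive plate control signal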
An asterisk follows results filed as active; . = no result shown; ! = not active in a repeat.

SMILES	KSHV LANA nucl	BasE inh
CCNC(=S)N1CCN(S(=O)(=O)c2ccc(Cl)cc2)CC1	-2.2*	3
CCCCCc1nn2cc(-c3cccc(OC)c3)nc2s1	-0.52	-3
CN(C)c1ccc2nc3ccc(=[N+](C)C)cc-3sc2c1	-2.4*	.
Cc1sc(NC(=O)c2ccccc2F)c(C(=O)O)c1C	0.3	0
c1cnc(SCc2csc(-c3ccc4c(c3)OCO4)n2)nc1	2.6	-3
CCC(=O)Nc1n[nH]c(-c2ccncc2)n1	-0.47	1
CCCCn1c2ccccc2c2nnc(SC(C)C(=O)OC)nc21 (stereo not given)	-0.69	0
Cc1cc(NCCN(C)C)c2ccccc2n1	-2.2*	3
CCCc1cc2c(=O)c(-c3ccc4c(c3)OCO4)c(CCC)oc2cc1O	-0.41	3
COc1cc(/C=N/NC(=O)c2sc(N)nc2C)ccc1O	-0.41	24
Cc1ccc(C(=O)N2CCCCC2)cc1NC(=O)C1=CSCCO1	-1.2	1
O=C(O)c1cc(-c2ccc(O)c(O)c2)nc2n[nH]c(-c3ccc(F)cc3)c12	-0.27	41*
O=c1cc(-c2ccc(O)c(O)c2)oc2cc(O)cc(O)c12	-0.2	2
CCC(C)C12CN(C(C)=O)CC(C)(CN(C(C)=O)C1)C2=O (stereo not given)	2.2	-3
c1ccc2c(c1)nnn2CNCn1nnc2ccccc21	-0.48	6
CC(C)C(=O)Nc1cccc(-c2nc3ccccc3o2)c1	0.63	1
C=CCn1c(NC(=O)c2ccccc2)c(C(=O)OCC)sc1=S	.	2
COC(=O)C1=CN(C2CC2)C=C(C(=O)OC)C1c1ccc(OC(F)(F)F)cc1	0.22	0
CC(C)c1ccccc1OCC(=O)c1ccc(O)cc1O	-0.043	0
O=C(NCCC(=O)N1CCN(C/C=C/c2ccccc2)CC1)c1ccc(Cl)cc1	.	1
CCCOc1ccc(C2C3CN(CC)CC=C3C(C#N)=C(N)C2(C#N)C#N)cc1OC (stereo not given)	-1.6	2
CCN(CC)N=Nc1ccc(NC(C)=O)cc1	0.026	0
Cc1cccc2[nH]ncc12	0.32	25*
CCOC(=O)N1CCN(S(=O)(=O)N2CCCC(C(=O)NCCC(C)C)C2)CC1 (stereo not given)	-0.25	1
O=C(c1ccccc1)N(Cc1nc(-c2ccccc2)no1)C1CCCCC1	-1.8	2
SMILES	KSHV LANA nucl	BasE inh
COc1ccc(-c2cc(C(=O)N3CCOCC3)c3c(-c4ccc(Cl)cc4)[nH]nc3n2)cc1	1.9	-6
CC(=O)N1CC=C2C(C#N)=C(N)C(C#N)(C#N)C(Cc3ccccc3)C2C1 (stereo not given)	-0.78	0
CCC(C)(C)n1nnnc1CN1CCC(NC(=O)COC)CC1	-0.057	-2
C=CCn1c(=O)[nH]c2nc3cc(NC(=O)CC)ccc3nc2c1=O	-1.5	19
NC(c1ccccc1)c1ccccc1	.	-2
Cc1cccc(OCC(=O)NC2CCCC2)c1	0.052	29*
N#Cc1ccc(CON2C(=O)CCC2=O)cc1	.	3
Cc1ccc(NC(=O)/C(C#N)=N/Nc2ccc(C(=O)O)cc2)c(C)c1	.	4
O=C(N/N=C/c1c[nH]c2ccccc12)c1cccc(O)c1	-0.36	21
COc1cccc(NC(=O)CC(C)NCc2nc3ccccc3[nH]2)c1 (stereo not given)	.	-1
CCOC(=O)c1ccc2nsnc2c1	0.36	0
O=C(O)CC12CC3CC(C1)CC(CC(=O)O)(C3)C2	.	0
O=C(Cc1ccccc1)Nn1cnc2c(cnn2-c2ccccc2)c1=O	-0.8	-1
COc1ccc(-c2csc(/C(C#N)=C(\O)CSc3nccn3C)n2)cc1OC	.	31*
CCCN1CC=C2C(C#N)=C(N)C(C#N)(C#N)C(c3ccc(F)cc3F)C2C1 (stereo not given)	-4.5*	31
O=C(CSCc1ccccc1)Nc1cc(=O)[nH]c(=O)[nH]1	-0.53	1
O=C(/C=C/c1ccccc1)Nn1cnc2c(cnn2-c2ccccc2)c1=O	-1.2	1
CCOC(=O)/C(C#N)=C\c1cc2ccc(OC)cc2[nH]c1=O	-4.5*	14
CCCN1CC=C2C(C#N)=C(N)C(C#N)(C#N)C(C(C)C)C2C1 (stereo not given)	-4*	22
CC(=O)/C=C(\C)Nc1ccccc1S	-0.11	0
CN1C(=CC#N)N(C)c2ccccc21	.	2
N/C(CC(=O)NCc1ccccc1)=N\O	.	1
Cc1cc(C)nc(Nc2n[nH]c(-c3cccnc3)n2)n1	-0.46	27*
O=c1oc2ccccc2c(O)c1Cc1cc(Cl)c2cccnc2c1O	.	23
O=C(NCc1ccccc1)c1cccnc1Nc1ccccc1	-1.1	0
SMILES	KSHV LANA nucl	BasE inh
NC(=O)Cn1c2[n+](c3ccccc31)CC(O)CS2 (stereo not given)	-2.4*	0
O=S(=O)(c1ccccc1)N1N=C(c2cccs2)CC1c1ccccc1O (stereo not given)	.	1
Cc1ccc(N2C(=O)c3cccc4c(N5CCN(C)CC5)ccc(c34)C2=O)c2cccnc12	-2.8*	27*
COc1ccccc1-c1c(C#N)c(N)nc(SSc2nc(N)c(C#N)c(-c3ccccc3OC)c2C#N)c1C#N	.	1
N#CC1(NC(=O)CSc2nnc(-c3ccc4c(c3)OCO4)o2)CCCCC1	.	10
O=C1CCCC2=C1Sc1ccccc1N2	-2.7*	13
Cc1ccc(C)n1-c1ccsc1C(=O)CC#N	-0.22	.
Cc1cccc(C)c1-n1c(SCC(=O)Nc2cccc(C#N)c2)nnc1-c1cccc(S(=O)(=O)N(C)C)c1	.	4
COc1cccc2c1C(=O)c1c(O)c3c(c(O)c1C2=O)C[C@@](O)(C(C)=O)C[C@@H]3OC1CC(N)C(O)C(C)O1 (stereo not given in full)	-6*	15
NC(=O)CN1CCN(c2ccc(Cl)cc2)CC1	-0.34	-3
N#CCCn1cc(C(=O)CSc2ccccn2)c2ccccc21	.	32*
COc1ccc(CC(=O)N2CCN(c3ncccn3)CC2)cc1OC	.	1
CSc1scc2c1C(=O)/C(=C/N(C)C)CC2	-0.49	36*
CN(C)c1ccc2c(c1)S(=O)(=O)c1cc(N(C)C)ccc1C2=O	-4*	33
CC(C)OC(=O)c1cn(CCC#N)nc1-c1ccccc1	0.69	-1
O=c1c(O)c(-c2ccc(O)c(O)c2)oc2cc(O)cc(O)c12	0.82	29*!
CN(C)c1ccc2c3c(cccc13)C(=O)N(c1nc3ccccc3n1C)C2=O	-0.97	0
CC1CCN(S(=O)(=O)N2CCCC(C(=O)Nc3ccccc3C(=O)c3ccccc3)C2)CC1 (stereo not given)	-2.2*	0
CC1=CC(=O)C=C(C)C1=NS(=O)(=O)c1ccccc1	.	26*
O=C(Cc1nncn1-c1ccccc1)c1ccc(O)cc1O	.	33*
O=C(Nc1ccccc1)N(Cc1nc(-c2ccccc2)no1)C1CCCCC1	-2.1*	2
CCN(C(=O)c1cccc(Cl)c1)C1CCCCC1	0.75	0
COc1ccc(CSC2=C(C#N)C(=O)NC3(CCCCC3)S2)cc1	.	39*
O=C(Oc1cccc2cccnc12)c1ccccc1	-0.04	2
N#Cc1c(-c2ccc(Cl)cc2)cc[nH]c1=O	0.89	.
